According to ChEMBL document CHEMBL5131507, “Identification of histone deacetylase 10 (HDAC10) inhibitors that modulate autophagy in transformed cells” (Eur J Med Chem, 2022):
Active and inactive are the calls of the source. No cut-off for these calls is given here.

How the values were obtained:
Histone deacetylase 1 [1] = biological target: T1, Histone deacetylase 1 (Homo sapiens, UniProt Q13547); experiment: Inhibition of recombinant human HDAC1 using ZMAL (Z-(Ac)Lys-AMC as substrate incubated for 20 mins and measured by homogenous fluorescence assay
T1 sequence (Q13547 whole entry): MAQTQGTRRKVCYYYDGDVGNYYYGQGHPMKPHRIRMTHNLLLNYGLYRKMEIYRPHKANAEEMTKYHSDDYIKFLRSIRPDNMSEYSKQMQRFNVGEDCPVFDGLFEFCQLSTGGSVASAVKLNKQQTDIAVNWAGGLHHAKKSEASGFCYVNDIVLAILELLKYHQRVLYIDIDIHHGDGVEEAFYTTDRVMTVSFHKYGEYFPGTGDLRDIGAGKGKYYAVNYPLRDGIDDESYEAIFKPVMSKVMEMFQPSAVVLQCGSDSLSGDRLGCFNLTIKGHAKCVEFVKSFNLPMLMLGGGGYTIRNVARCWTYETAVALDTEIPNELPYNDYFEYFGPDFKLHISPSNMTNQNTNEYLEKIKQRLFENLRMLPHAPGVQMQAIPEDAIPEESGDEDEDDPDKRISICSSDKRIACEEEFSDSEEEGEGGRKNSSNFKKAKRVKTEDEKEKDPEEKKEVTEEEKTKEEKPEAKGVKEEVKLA

Histone deacetylase 8 = biological target: T2, Histone deacetylase 8 (Homo sapiens, UniProt Q9BY41); experiment: Inhibition of recombinant human HDAC8 using H2N-Arg- His-Lys(Ac)-Lys(Ac)-AMC as substrate incubated for 90 mins and measured after 20 mins by fluorescence assay
T2 sequence (Q9BY41 whole entry): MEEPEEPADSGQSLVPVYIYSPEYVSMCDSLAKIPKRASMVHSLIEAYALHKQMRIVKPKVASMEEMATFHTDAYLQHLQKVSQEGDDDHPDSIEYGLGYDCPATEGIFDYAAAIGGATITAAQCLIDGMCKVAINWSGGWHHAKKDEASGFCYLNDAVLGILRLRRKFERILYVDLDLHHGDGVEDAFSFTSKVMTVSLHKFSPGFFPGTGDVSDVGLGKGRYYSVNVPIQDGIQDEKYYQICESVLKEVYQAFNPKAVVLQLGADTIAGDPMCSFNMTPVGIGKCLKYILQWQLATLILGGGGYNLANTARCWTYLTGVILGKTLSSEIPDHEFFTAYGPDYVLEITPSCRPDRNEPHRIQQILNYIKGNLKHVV
Outline: (§1)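 Recombinant hHDAC8 run per a commercial fluorometric HDAC8 kit protocol. Substrate H2N-Arg-His-Lys(Ac)-Lys(Ac)-AMC at 50 μM with enzyme and rising inhibitor concentrations, 90 min at 37 °C. Stop solution with inhibitor plus trypsin added, developed 20 min at 37 °C. Read at Ex 355/Em 460 nm.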

HEK293 = experiment: Cytotoxicity against human HEK293 cells assessed as cell viability at 50 uM measured after 24 hrs by Alamar Blue assay; type: toxicity, cell-based; settings: hek293, 24 h
[2] = biological target: T3, Polyamine deacetylase HDAC10 (Danio rerio, UniProt F1QCV2); experiment: Inhibition of zebra fish HDAC10 using Ac-spermidine-AMC as substrate incubated for 25 mins and measured by fluorescence assay
T3 sequence (F1QCV2 whole entry): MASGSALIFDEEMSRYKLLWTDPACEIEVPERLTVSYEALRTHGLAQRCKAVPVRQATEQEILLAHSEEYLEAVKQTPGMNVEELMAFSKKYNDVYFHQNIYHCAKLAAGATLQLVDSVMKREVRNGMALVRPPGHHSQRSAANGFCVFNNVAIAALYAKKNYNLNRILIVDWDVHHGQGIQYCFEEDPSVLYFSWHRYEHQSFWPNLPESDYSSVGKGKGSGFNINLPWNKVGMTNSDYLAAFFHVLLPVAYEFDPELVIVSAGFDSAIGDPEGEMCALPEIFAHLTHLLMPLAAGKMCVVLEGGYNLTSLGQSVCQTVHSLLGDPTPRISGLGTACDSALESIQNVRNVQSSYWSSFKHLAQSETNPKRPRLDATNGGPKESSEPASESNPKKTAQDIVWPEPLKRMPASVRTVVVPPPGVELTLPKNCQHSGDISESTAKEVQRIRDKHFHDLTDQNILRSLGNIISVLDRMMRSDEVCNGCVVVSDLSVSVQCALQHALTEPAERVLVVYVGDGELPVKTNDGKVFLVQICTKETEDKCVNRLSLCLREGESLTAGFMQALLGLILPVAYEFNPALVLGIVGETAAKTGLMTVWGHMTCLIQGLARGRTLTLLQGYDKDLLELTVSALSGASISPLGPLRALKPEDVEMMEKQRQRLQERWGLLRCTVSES
Outline: (§2)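 Ac-spermidine-AMC at 10.5 μM final in pH 7.9 phosphate buffer (NaCl, EDTA, glycerol, Mesna, Tween 20); inhibitors in DMSO. 25 min at 25 °C, stopped with NDA in borate pH 9.5. Read at Ex 330/Em 390 nm; IC50 by nonlinear regression.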

[3] = biological target: T4, Protein deacetylase HDAC6 (Homo sapiens, UniProt Q9UBN7); experiment: Inhibition of recombinant human HDAC6 using ZMAL (Z-(Ac)Lys-AMC as substrate incubated for 20 mins and measured by homogenous fluorescence assay
T4 sequence (Q9UBN7 whole entry): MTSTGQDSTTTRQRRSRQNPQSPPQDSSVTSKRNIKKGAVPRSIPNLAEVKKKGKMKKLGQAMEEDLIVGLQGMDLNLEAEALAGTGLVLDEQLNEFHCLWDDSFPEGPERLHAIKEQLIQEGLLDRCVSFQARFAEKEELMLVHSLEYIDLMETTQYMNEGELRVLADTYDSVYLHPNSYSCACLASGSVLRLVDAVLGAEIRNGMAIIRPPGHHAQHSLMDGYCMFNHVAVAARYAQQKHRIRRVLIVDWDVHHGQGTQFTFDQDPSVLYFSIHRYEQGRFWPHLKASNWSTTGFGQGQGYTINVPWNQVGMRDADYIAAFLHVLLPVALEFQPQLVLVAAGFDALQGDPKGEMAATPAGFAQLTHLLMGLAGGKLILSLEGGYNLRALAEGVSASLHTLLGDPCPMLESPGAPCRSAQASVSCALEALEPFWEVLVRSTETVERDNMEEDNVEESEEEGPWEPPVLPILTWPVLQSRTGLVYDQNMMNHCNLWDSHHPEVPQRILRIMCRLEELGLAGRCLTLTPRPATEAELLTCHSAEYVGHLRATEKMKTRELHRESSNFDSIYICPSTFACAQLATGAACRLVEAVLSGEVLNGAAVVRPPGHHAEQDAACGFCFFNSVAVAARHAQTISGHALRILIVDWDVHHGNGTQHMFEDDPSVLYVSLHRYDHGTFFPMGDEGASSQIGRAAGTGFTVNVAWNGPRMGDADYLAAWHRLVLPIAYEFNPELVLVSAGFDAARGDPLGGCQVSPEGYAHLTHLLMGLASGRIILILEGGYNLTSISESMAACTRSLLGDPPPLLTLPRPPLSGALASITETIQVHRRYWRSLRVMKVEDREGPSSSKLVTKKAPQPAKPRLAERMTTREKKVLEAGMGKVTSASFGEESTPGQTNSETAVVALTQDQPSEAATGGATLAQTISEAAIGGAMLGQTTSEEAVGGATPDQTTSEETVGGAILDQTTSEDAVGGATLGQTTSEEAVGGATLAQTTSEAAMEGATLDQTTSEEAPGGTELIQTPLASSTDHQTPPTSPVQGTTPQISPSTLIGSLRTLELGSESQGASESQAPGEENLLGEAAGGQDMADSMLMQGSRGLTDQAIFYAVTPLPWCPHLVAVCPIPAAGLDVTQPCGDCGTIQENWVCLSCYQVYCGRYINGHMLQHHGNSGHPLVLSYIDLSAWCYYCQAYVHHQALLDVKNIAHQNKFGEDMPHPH

[4] = biological target: T5, Protein deacetylase HDAC6 (Homo sapiens) (UniProt Q9UBN7); experiment: Inhibition of recombinant human HDAC6 using ZMAL (Z-(Ac)Lys-AMC as substrate incubated for 20 mins at 1 uM and measured by homogenous fluorescence assay relative to control
T5 sequence (whole entry): T4 sequence (Q9UBN7 whole entry)

[5] = biological target: T6, Histone deacetylase 8 (Homo sapiens) (UniProt Q9BY41); experiment: Inhibition of recombinant human HDAC8 using H2N-Arg- His-Lys(Ac)-Lys(Ac)-AMC as substrate incubated for 90 mins at 10 uM and measured after 20 mins by fluorescence assay relative to control; outline: as §1
T6 sequence (whole entry): T2 sequence (Q9BY41 whole entry)

Histone deacetylase 1 [6] = biological target: T1, Histone deacetylase 1; experiment: Inhibition of recombinant human HDAC1 using ZMAL (Z-(Ac)Lys-AMC as substrate incubated for 20 mins at 1 uM and measured by homogenous fluorescence assay relative to control
Histone deacetylase 1 [7] = biological target: T1, Histone deacetylase 1; experiment: Inhibition of recombinant human HDAC1 using ZMAL (Z-(Ac)Lys-AMC as substrate incubated for 20 mins at 10 uM and measured by homogenous fluorescence assay relative to control
[8] = biological target: T7, Polyamine deacetylase HDAC10 (Danio rerio) (UniProt F1QCV2); experiment: Inhibition of zebra fish HDAC10 using Ac-spermidine-AMC as substrate incubated for 25 mins at 10 uM and measured by fluorescence assay relative to control; outline: as §2
T7 sequence (whole entry): T3 sequence (F1QCV2 whole entry)

[9] = biological target: T5, Protein deacetylase HDAC6 (Homo sapiens); experiment: Inhibition of recombinant human HDAC6 using ZMAL (Z-(Ac)Lys-AMC as substrate incubated for 20 mins at 10 uM and measured by homogenous fluorescence assay relative to control
[10] = biological target: T6, Histone deacetylase 8 (Homo sapiens); experiment: Inhibition of recombinant human HDAC8 using H2N-Arg- His-Lys(Ac)-Lys(Ac)-AMC as substrate incubated for 90 mins at 1 uM and measured after 20 mins by fluorescence assay relative to control; outline: as §1
MV4-11 = experiment: Induction of autophagy in human MV4-11 cells assessed as slight increase in HDAC10 at 2 to 15 uM measured by immunoblotting method; type: functional, cell-based; settings: dose 2-15 µM
[11] = biological target: T5, Protein deacetylase HDAC6 (Homo sapiens); experiment: Inhibition of HDAC6 in human MV4-11 cells assessed as fold-induction of tubulin acetylation at 15 uM measured by immunoblotting method; type: cell-based
Outline: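 MV4–11 cells treated 24 h with 2–15 μM test compounds or 0.5 μM marbostat-100 as HDAC6 reference, with solvent control. Whole-cell lysates immunoblotted for acetylated tubulin-α, β-actin as loading control. Blots quantified and expressed as fold change over untreated cells; n = 2.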

Row | SMILES | IC50 (Histone deacetylase 1 [1]) | IC50 (Histone deacetylase 8) | Activity (HEK293) | IC50 [2] | IC50 [3] | inhibition [4] | inhibition [5] | inhibition (Histone deacetylase 1 [6]) | inhibition (Histone deacetylase 1 [7]) | inhibition [8] | inhibition [9] | inhibition [10] | Activity (MV4-11) | fold change (FC) [11]
1 | O=C(/C=C/C1CCN(Cc2ccc(Cl)cc2)CC1)NO | 9000 nM | 950 nM | 84.6% | 33 nM | 430 nM |  |  |  |  |  |  |  |  | 
2 | O=C(/C=C/C1CCN(Cc2ccc(-c3ccccc3)cc2)CC1)NO |  |  | 55% |  |  | 29% | 91% | 22% | 56% | 46% | 72% | 54% |  | 
3 | O=C(/C=C/C1CCN(Cc2cccc(Cl)c2)CC1)NO |  |  | 88.6% | 60 nM |  | 40% |  | 24% | 67% |  | 83% |  |  | 
4 | Cc1ccc(CN2CCC(/C=C/C(=O)NO)CC2)cc1 |  |  | 104.9% |  |  |  |  |  |  | 23% |  |  |  | 
5 | CN1CCc2c(c3ccccc3n2Cc2ccc(C(=O)NO)cc2)C1 [TUBASTATIN A] |  |  |  | 220 nM |  |  |  |  |  |  |  |  |  | 
6 | O=C(NO)c1ccc(CNCc2cccs2)cc1 |  | 3200 nM | 71.6% | 106 nM | 158 nM |  |  | 15% | 68% |  |  |  |  | 
7 | O=C(NO)c1ccc(CNCc2ccsc2)cc1 |  | 1900 nM | 81.5% | 24 nM | 177 nM |  |  | 16% | 50% |  |  |  |  | 
8 | O=C(/C=C/C1CCN(Cc2cccc3ccccc23)CC1)NO | 3000 nM |  | 51.6% | 20 nM | 3700 nM |  |  |  |  |  |  |  | Active | 36
9 | O=C(NO)c1ccc(CNCc2ccccc2)cc1 |  | 3500 nM | 77.1% | 37 nM | 210 nM |  |  | 19% | 49% |  |  |  |  | 
10 | CN1CCN(Cc2ccc(C(=O)NO)cc2)CC1 |  |  | 86.4% | 43 nM | 280 nM |  |  | 6% | 54% |  |  |  |  | 
11 | O=C(/C=C/C1CCN(Cc2csc3ccccc23)CC1)NO |  | 1300 nM | 88.2% | 62 nM | 1400 nM |  |  | 29% | 66% |  |  |  |  | 
12 | O=C(/C=C/C1CCN(CCc2ccccc2)CC1)NO | 16000 nM |  | 54.4% | 11 nM | 4400 nM |  |  |  |  |  |  |  |  | 
13 | Cn1cc(CN2CCC(/C=C/C(=O)NO)CC2)c2ccccc21 |  | 920 nM | 68.2% | 58 nM | 2420 nM |  |  | 12% | 67% |  |  |  | Active | 36
14 | O=C(/C=C/C1CCN(Cc2ccccc2)CC1)NO |  |  | 100.9% | 530 nM |  | 34% |  | 12% | 62% |  | 89% |  |  | 
